# Compounds with a hit are over-represented: about 2.3% of the library has one in this group of screens.
# NS3 helicase inh = inhibitors of HCV NS3 helicase, primary screen, biochemical, Cy5 molecular beacon fluorescence; Hepatitis C virus NS3 helicase; NS3 helicase DNA unwinding; inhibition, % at 10.9 µM; 290,000 compounds, 0.56% hits; AID 1800, 2009;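 active = inhibition above the mean of all tested compounds plus 3 SD, set per campaign, cut at about 35% in these data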;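 also: 0% = DMSO wells and 100% = thioflavine S control wells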
#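 Control set: DMSO versus 110 µM thioflavine S; Material: NS3 helicase fragment of HCV; Measured by: Cy5 fluorescence at 0 and 60 min, beacon hairpin quenching; Read-out basis: percent inhibition from t60/t0 fluorescence ratio; Times: reaction time 60 min, 25 °C; Repeats: single replicate; Compound dosing: single dose, 10.9 µM nominal final, DMSO 0.8% final.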
# core dimer inh = inhibitors of HCV core protein dimerization, primary screen, biochemical, TR-FRET, high-throughput | inhibition, % at 5 µM | 300,000 compounds, 0.33% hits | TR-FRET GST/Flag-core106 dimerization, 1536-well;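 active = inhibition above the mean of all tested compounds plus 3 SD, set per screening campaign, cut at about 45% in these data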
#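 Assay system: tagged HCV core106 pair (GST and Flag); medium: KF-containing HEPES buffer, pH 7.45, DTT, CHAPS, BSA; also added: Eu donor and XL665 acceptor anti-tag antibodies; dosing: 5 µM single dose; timing: compound-protein-antibody incubation 4 h at 22.5 °C; signal: TR-FRET 671 and 617 nm emission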
# EBV gp42 inh = Epstein-Barr virus gp42 inhibitors, primary screen, biochemical, uHTS, fluorescence polarization; 220,000 compounds, 0.42% hits; Fluorescence polarization binding assay, mP read-out; AID 1085, 2008; inhibition, % (tested at 21.74 µM); in the data active = inhibition above about 50%
# Target sequence (Q1HVG2 whole entry, looked up): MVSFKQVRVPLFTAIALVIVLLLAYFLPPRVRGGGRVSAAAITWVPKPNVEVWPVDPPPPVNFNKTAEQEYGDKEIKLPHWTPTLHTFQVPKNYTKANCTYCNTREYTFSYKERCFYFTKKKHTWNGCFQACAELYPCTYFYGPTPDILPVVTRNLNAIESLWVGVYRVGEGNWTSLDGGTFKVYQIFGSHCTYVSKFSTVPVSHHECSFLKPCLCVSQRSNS
# GPR7 antagonist = GPR7 receptor antagonists, primary screen, cell-based, fluorescence, single concentration | GPR7-expressing cells, fluorescence antagonist assay | 290,000 compounds, 1.1% hits | AID 1861, 2009 | inhibition, % at 4.4 µM; in the data active = inhibition above about 16%, passing the limit was not always enough;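 also: cells stimulated with the agonist NPW; 0% = agonist with vehicle and 100% = vehicle without agonist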
# EBNA-1 inh = EBNA-1 DNA-binding inhibitors, primary screen, biochemical, fluorescence polarization; inhibition, % at 14.8 µM; 300,000 compounds, 0.34% hits; AID 1950, 2009; in the data active = inhibition above about 28%
# ZTA DNA inh = counter-screen for EBNA-1 inhibitors: inhibitors of Epstein-Barr virus ZTA; P03206; ZTA-DNA binding, fluorescence polarization; 320,000 compounds, 0.15% hits; AID 2234; inhibition, % at 11 µM; in the data active = inhibition above about 33%
# Target sequence (P03206 whole entry, looked up): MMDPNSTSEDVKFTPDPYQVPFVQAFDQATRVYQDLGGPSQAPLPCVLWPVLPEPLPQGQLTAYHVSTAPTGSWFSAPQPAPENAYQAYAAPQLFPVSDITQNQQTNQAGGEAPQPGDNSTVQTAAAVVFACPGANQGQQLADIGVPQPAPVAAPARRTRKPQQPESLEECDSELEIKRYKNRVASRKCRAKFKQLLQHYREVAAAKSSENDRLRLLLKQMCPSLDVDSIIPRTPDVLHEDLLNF
# EBNA-1 confirm = EBNA-1 DNA-binding inhibitors, retest, confirmation, biochemical, fluorescence polarization, triplicate | shares compounds with EBNA-1 inh | Recombinant EBNA-1 DBD, Cy5-DNA fluorescence polarization | inhibition, % at 14.8 µM | 830 compounds, 35% hits;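 active = mean inhibition across replicates above a set limit taken from the earlier primary screen, cut at about 28% in these data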;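 also: plate controls were EBNA-1 protein with DMSO for no effect and wells lacking EBNA-1 for full effect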
# ZTA DNA inh trip = EBV Zta DNA binding inhibitors, counter-screen for EBNA-1 inhibitor project, biochemical, fluorescence polarization, triplicate | 830 tested, under 10 active | inhibition, % at 11.1 µM | AID 2328, 2010 | shares compounds with EBNA-1 inh | Zta-ZRE DNA binding, Cy5 fluorescence polarization;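 active = mean inhibition over triplicates above a set limit taken from the primary EBNA-1 screen, cut at about 37% in these data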;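 also: purified full length Zta protein with Cy5 labeled ZRE DNA probe; 0% = Zta with DMSO and 100% = wells lacking Zta protein; inhibitors lower polarization by freeing the labeled DNA probe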
# Active calls of the source: *; . = no result given; + = active, no number.
SMILES,NS3 helicase inh,core dimer inh,EBV gp42 inh,GPR7 antagonist,EBNA-1 inh,ZTA DNA inh,EBNA-1 confirm,ZTA DNA inh trip
Cc1ccc2cccc(NC(=S)NC(=O)c3ccnn3C)c2n1,-6,5,-12,-3,40*,-21,32*,5
CC(C)Sc1nnc(-c2ccc(S(=O)(=O)N3CCOCC3)cc2)n1C,-6,-6,.,6,6,2,.,.
O=C(NCCCCNC(=O)c1ccc(Br)s1)c1ccc(Br)s1,-3,-11,7,13,46*,25,11,10
CCOc1ccc(NC(=S)NNC(=S)Nc2cccc(C(F)(F)F)c2)cc1,-21,10,-6,1,9,9,.,.
COC(=O)Cc1c(C)c2ccc(OCC(C)=O)c(C)c2oc1=O,15,-4,-28,7,6,5,.,.
O=C(Nc1cccc(C(=O)Nc2ccc(Br)cc2)c1)c1ccccc1,-8,19,.,-2,33*,18,26,0
Nc1c(C(=O)Nc2ccc3c(c2)OCCO3)nnn1Cc1cccc(F)c1,.,-2,.,.,35*,7,87*,0
COC(=O)c1cc(Nc2cc(C)c3ccc(O)cc3n2)cc(C(=O)OC)c1,-6,6,-9,-4,39*,-9,48*,3
COCCn1c(-c2ccco2)csc1=Nc1cccnc1,0,5,-17,-4,11,2,.,.
O=C(NS(=O)(=O)Oc1ccc(F)cc1F)OC[C@@H]1CCCN2CCCCC12 (some centres undefined),-13,2,.,-13,-16,-6,.,.
COCCCN1C(=O)c2ccc(C(=O)OCC(=O)N3CCN(c4ccccc4)CC3)cc2C1=O,.,4,.,.,3,-4,.,.
COC(=O)CCCN1C(=O)c2cccc3cccc(c23)C1=O,-4,-4,.,-5,4,-2,.,.
Cc1ccnc(Nc2nc(-c3ccc(O)cc3)cs2)c1,-4,-5,.,14,12,-6,.,.
Cc1ccccc1C(=O)Nc1nc2c(C)csc2c(=O)s1,2,2,-29,-22,55*,4,5,2
Cc1cccc(-c2noc(CCC(=O)Nc3ccc(C(N)=O)cc3)n2)c1,-9,1,-5,7,76*,0,39*,-7
C=CCNC(=S)Nc1c(C(=O)OC)[nH]c2cc(OC)ccc12,5,5,1,-8,29*,15,7,1
Cc1ccc(NC(=O)C2CC(=O)N/C(=N/N=C/c3ccco3)S2)cc1C (centres undefined),8,-5,14,-6,30*,-12,4,-10
Cc1cccc(N2CCN(c3ccc(N4C(=O)CCCC4=O)cc3[N+](=O)[O-])CC2C)c1 (centres undefined),-1,-6,-6,1,-8,2,.,.
CC(=O)Nc1ccc(S(=O)(=O)N[C@@H](C)C(=O)OCC(=O)NC2CCCC2)cc1,.,.,.,.,.,2,.,.
COc1ccc(NC(=O)CN(Cc2ccccc2)Cc2ccccc2)cc1S(N)(=O)=O,3,4,-6,-7,-4,-3,.,.
COc1ccc(-c2cc(C(=O)Nc3c(C)nn(Cc4ccccc4Cl)c3C)no2)cc1,1,6,-9,-8,49*,2,41*,-3

# Screens: PubChem BioAssay, several laboratories
